# High-throughput results (PubChem)
# SIAE primary – inhibitors of human sialic acid acetylesterase SIAE. Q9HAT2. SIAE FP-Rh probe binding, fluorescence polarization. inhibition, % at 9.66 µM. 370,000 compounds, 0.69% hits. AID 1053197;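 active = inhibition above a cutoff: mean of compounds within the control limits plus 3 SD of those, cut at about 17% in these data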;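 note: 0% = plate median of compound wells and 100% = probe without SIAE protein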
# mABHD4 FP – ABHD4 (mouse) inhibition, primary FP screen | purified mABHD4, FP-Rh probe fluorescence polarization | AID 720543 | inhibition, % at 8.92 µM | 370,000 compounds, 0.54% hits;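 active = inhibition exceeding the mean over every tested compound plus 3 SD, cut at about 30% in these data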;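 note: 0% = plate median of compound wells and 100% = S159A mutant with DMSO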
# Target sequence (Q8VD66 whole entry, looked up): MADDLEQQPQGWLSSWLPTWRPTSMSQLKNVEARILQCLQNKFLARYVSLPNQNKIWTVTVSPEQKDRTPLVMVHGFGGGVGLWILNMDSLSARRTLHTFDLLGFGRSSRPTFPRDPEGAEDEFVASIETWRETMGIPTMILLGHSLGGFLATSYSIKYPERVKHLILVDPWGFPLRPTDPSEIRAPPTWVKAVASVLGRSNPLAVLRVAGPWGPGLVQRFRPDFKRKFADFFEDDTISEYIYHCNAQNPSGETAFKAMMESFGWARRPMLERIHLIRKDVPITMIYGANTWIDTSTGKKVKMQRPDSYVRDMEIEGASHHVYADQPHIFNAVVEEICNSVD
#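 Material: mouse ABHD4 enzyme, wild type; Benchmarks: S159A mutant high control, sample median low control; Buffer or medium: HEPES pH 7.0, NaCl, Pluronic buffer; Signal: fluorescence polarization; Read-out: percent inhibition of probe binding, normalized to plate controls; Timing: pre-incubation 45 min, probe exposure 60 min, at 25 °C; Dosing: 8.92 µM, single dose.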
# TCR CD3 inh – blocks the human TCR-CD3 interaction; TAMRA-labeled TCR probe fluorescence, biochemical; 360,000 compounds, 0.37% hits; inhibition, % at 9.4 µM; in the data active = inhibition above about 19%;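 note: recombinant mutant TCR 2C K166C tagged with TAMRA read by polarization; 0% = receptor in buffer alone and 100% = receptor with positive control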
# DAGLB inhibitor – blocks human DAGLB lipase activity. HEK293T DAGLB membrane lysate, EnzChek fluorogenic substrate. inhibition, % at 5.17 µM. 340,000 compounds, 0.059% hits. AID 504411; in the data active = inhibition above about 34%;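 note: 0% = enzyme with vehicle and 100% = wells lacking enzyme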
# HTRA1 inh – inhibitors of human serine peptidase HTRA1. Q92743. recombinant HTRA1, FP-rhodamine activity-based probe, fluorescence polarization. inhibition, % at 5.96 µM. 340,000 compounds, 0.5% hits; in the data active = inhibition above about 36%;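 note: 0% = enzyme with DMSO and 100% = wells lacking enzyme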
# ABHD4 confirm – confirmation of mouse ABHD4 inhibitors | inhibition, % at 8.92 µM | 1,800 compounds, 55% hits | shares compounds with mABHD4 FP | purified mABHD4, FP-Rh probe fluorescence polarization;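 active = mean inhibition across replicates above the hit cutoff set in the primary screen, cut at about 30% in these data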;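 note: 0% = wild-type ABHD4 with DMSO and 100% = catalytically dead S159A mutant with DMSO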
# Numbers without * were called inactive; . = no result given; ! = a repeat was not active. Compounds with a hit are over-represented: about 1.6% of the library has one in this group of screens.
SMILES,SIAE primary,mABHD4 FP,TCR CD3 inh,DAGLB inhibitor,HTRA1 inh,ABHD4 confirm
Cc1cccc(CSc2nnc(-c3ccccn3)n2N)c1,-7,36*,4,-1,0,11
CC1CCN(c2ccc(C(=O)O)cc2NS(=O)(=O)c2ccc(C(C)(C)C)cc2)CC1,6,42*,.,.,.,52*
CC/C(C)=N/Nc1nc2c(c(=O)[nH]c(=O)n2C)n1Cc1ccccc1,-4,34*,9,6,11,18
COC(=O)[C@@]1(C(C)C)N=C(c2cc(OC)c(OC)c(OC)c2)[C@]2(O1)C(=O)N(Cc1cn(Cc3ccccc3)nn1)c1ccc(F)cc12,-1,6,.,.,.,.
COc1ccc(/C=C/C(=O)Nc2cccnc2Cl)cc1,-4,97*,9,-1,8,-4
C=CCNC(=S)NNC(=O)c1cccn(Cc2ccc(Cl)c(Cl)c2)c1=O,1,15,15,4,6,.
OC1C2COC(O2)C2OC(c3ccccc3)OC12 (stereo not drawn),-5,1,-6,.,.,.
Cn1cc(CN2CCC(C(O)c3cccs3)CC2)c(-c2ccccc2F)n1 (stereo not drawn),2,48*,-9,-1,5,2
COc1ccc(NC(=S)Nc2ccc(N)c([N+](=O)[O-])c2)cc1,2,34*,-2,8,36,8
NC(=O)c1ccsc1NC(=O)c1ccc([N+](=O)[O-])o1,9,50*,1,4,4,56*
CCCCNc1c(-c2ccc(-c3ccc(C(C)=O)cc3)c(OC)c2)nc2cc(C)ccn12,8,46*,6,-2,-7,56*
CCOC(=O)N1CCN(C(=O)C[C@H]2C[C@@]3(C(=O)OC)C(=C[C@H](C(C)C)O[C@@H]3C3CC3)N(Cc3cccc4ccccc34)C2=O)CC1,4,-3,.,.,.,.
COc1ccc(-c2ccccc2C2Cc3nnccc3CN2)cc1 (stereo not drawn),-1,2,3,.,.,.
COc1ccccc1NS(=O)(=O)c1ccc(O)c(C(=O)OCc2cccc([N+](=O)[O-])c2)c1,-2,32*,1,-5,-12,38*
COc1cc(O)cc2cc3c(c(O)c12)C(=O)CC(C)(O)O3 (stereo not drawn),7,38*,13,3,11,11
CCCCCC[C@H](CC)CN(C(=O)Oc1ccccc1)c1ccccc1,-1,-2,.,.,.,.
O=C1CC[C@@H]2CC3(C[C@@H]4CCN1[C@H]24)Nc1ccccc1NC3=NC1CCCCC1 (stereo partly drawn),3,2,1,1,1,.
CCOC(=O)N1CCN(C(=O)C[C@H]2C[C@@]3(C(=O)OC)C(=C[C@H](C(C)C)O[C@@H]3C3CC3)N(Cc3ccc(Cl)cc3Cl)C2=O)CC1,0,-18,.,.,.,.
CCOc1cc(N2CCOCC2)c(OCC)cc1NC(=O)c1ccc(OC)cc1,7,2,6,0,5,.
COc1ccc(CN2CN3Cc4cc(OC)ccc4C3CS2(=O)=O)cc1 (stereo not drawn),-2,-2,.,.,.,.
CCCCn1c(N)c(N(CC(C)C)C(=O)c2ccc(N3C(=O)CCC3=O)cc2)c(=O)[nH]c1=O,2,35*,-2,0,-2,4
CC1CCC/C(=N/Nc2nc3ccccc3s2)C1 (stereo not drawn),11,38*,3,0,13,6
CCN(CC)C(=O)Cn1ncc2c1-c1ccccc1OC2,-2,-5,-7,-6,7,.
Cc1ccn2c(NCc3ccccc3)c(-c3cccc(SC4CCCCC4)c3)nc2c1,14,30*,0,-12,4,31*!
NS(=O)(=O)c1ccc(-c2ccc(/C=C3\NC(=S)NC3=O)o2)cc1,9,39*,7,2,11,20
SMILES,SIAE primary,mABHD4 FP,TCR CD3 inh,DAGLB inhibitor,HTRA1 inh,ABHD4 confirm
Cc1ccccc1CSc1nnnn1-c1ccc(C(N)=O)cc1,3,-6,-16,-4,2,.
CN(C)CCOc1ccc(-c2c(-c3ccsc3)sc3ccccc23)cc1,16,34*,-6,-7,-21,39*
COCc1cc(N2CCN(C(=O)OC(C)(C)C)C[C@H]2C)ccc1Br,1,-10,8,.,.,.
CCCCNc1c(-c2ccc(OC)c(SC3CCCCC3)c2)nc2ccc(C)cn12,3,33*!,-4,-12,-1,37*
Cn1c(NC(=O)c2ccccc2)nc(Cc2ccccc2)c1Cc1ccccc1,-4,10,.,.,.,.
CC(CCc1ccc(O)cc1)NCCc1ccc(O)c(O)c1 (stereo not drawn),8,33*,-9,2,32,15
CCOC(=O)c1c(C)n(C)c2cc(Br)c(O)c(O)c12,13,30*,-4,-2,9,5
Clc1ccc([C@H]2OC[C@@]3(CNCCc4c[nH]c5ccccc45)CS[C@H](c4ccc(Cl)cc4)N23)cc1,6,3,.,.,.,.
CCCC(=O)OCCNc1cc(SCc2ccco2)c2nonc2c1[N+](=O)[O-],12,20,10,6,32,.
COc1ccc(C2C3=C(CC(C)(C)CC3=O)Oc3ncn4nc(-c5cccnc5)nc4c32)cc1 (stereo not drawn),-2,30*,3,2,2,-13
COc1ccc(CNS(=O)(=O)CC2NCCc3ccccc32)cc1 (stereo not drawn),1,4,.,.,.,.
CC(=O)NCc1ccc(OCCCN2CCC(C(O)(c3ccccc3)c3ccccc3)CC2)cc1,-5,-9,4,.,.,.
Cc1cc(N/N=C/c2ccc(Cl)cc2)nc(NCc2ccccc2)n1,7,11,2,1,-38,.
Cc1nc2ccc(-c3nc4ccc(N)cc4[nH]3)cc2[nH]1,6,8,-13,1,6,.
O=C1NC(=O)/C(=C\c2ccc(O)cc2O)S1,-2,30*,17,2,17,3
CCCOc1ccccc1-n1sc2c(c1=S)-c1cc(OC)cc3c1N(C(=O)C3=O)C2(C)C,10,35*,5,16,18,60*
COC(=O)C(NC(C)=O)(Nc1ccc(Br)cn1)C(F)(F)F (stereo not drawn),-2,-3,-2,-1,-1,.
Cc1ccc(C)c(OCC(O)CNC2CCCC2)c1 (stereo not drawn),-12,38*,0,-2,4,-4
CC(=O)C1=C(C)N(Cc2ccc(Br)cc2)C(=S)NC1c1cccc(F)c1 (stereo not drawn),-9,-12,3,.,.,.
CC(=O)OCCCNc1cc(SCc2ccco2)c2nonc2c1[N+](=O)[O-],13,49*,13,2,8,11
COC(=O)[C@H]1C[C@@]2(Oc3ccc(Br)cc3)c3ccccc3N(C(=O)OC(C)(C)C)[C@H]2N1C(=O)OC(C)(C)C,3,-11,.,.,.,.
CCOC(=O)COc1cc(-n2c(=S)[nH]c3cc(OC)c(OC)cc3c2=O)c(Cl)cc1Cl,-2,7,-5,3,2,.
Cn1ccc2c(/C=C/c3ccc(F)cc3)cc3c(c21)C1CCC3C1 (stereo not drawn),6,45*,-1,.,.,38*
C(=N\Nc1nc2ccccc2s1)/c1ccccn1,1,37*,-2,.,.,40*
Oc1cccc(-c2nnc(-c3cccc(O)c3)nn2)c1,-1,42*,3,25,-1,60*
